In ChEMBL document CHEMBL4689842, “EUbOPEN Chemogenomics Library wave 1” (2021):

Assays:
Type in all cases: toxicity, cell-based
U2OS [1] = assay: Multiplex assay against U2OS; conditions: human
Outline: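 Phenotypes for tubulin, mitochondrial mass and membrane permeability are expressed as per cents of healthy-nucleus cells. Cells were stained live at seeding with Hoechst33342, BioTracker Green Microtubule Cytoskeleton Dye, MitoTracker Red and Annexin V Alexa Fluor 680, then imaged after compound addition on a CQ1 microscope at 37°C and 5% CO2. Machine-learning gating in CellPathfinder separated Hoechst high-intensity objects from normal cells, divided normal cells by nuclear state (healthy, pyknosed, fragmented) and divided pyknosed cells into mitotic or apoptotic.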

HEK-293T = assay: Incucyte cell viability with HEK293T; conditions: human, 10 µM, compound concentration 10 uM; further: filed as whole numbers so only -1 and 0 and 1 occur
U2OS [2] = assay: Incucyte cell viability with U2OS; conditions: human, 10 µM, compound concentration 10 uM; further: filed as whole numbers so only -1 and 0 and 1 occur
[3] = 12 h, 1 µM, compound concentration 1 uM, replicate 1
[4] = 12 h, 1 µM, compound concentration 1 uM, replicate 2
[5] = 12 h, 10 µM, compound concentration 10 uM, replicate 1
[6] = 12 h, 10 µM, compound concentration 10 uM, replicate 2
[7] = 24 h, 1 µM, compound concentration 1 uM, replicate 1
[8] = 24 h, 1 µM, compound concentration 1 uM, replicate 2
[9] = 24 h, 10 µM, compound concentration 10 uM, replicate 1
[10] = 24 h, 10 µM, compound concentration 10 uM, replicate 2
[11] = 6 h, replicate number 1, timepoint 6 hours
[12] = 12 h, replicate number 1, timepoint 12 hours
[13] = 18 h, replicate number 1, timepoint 18 hours
[14] = 24 h, replicate number 1, timepoint 24 hours
[15] = 0 h, replicate number 2, timepoint 0 hours

SMILES: NC(=O)c1ccc2nc(-c3ccc(C4(N)CCC4)cc3)c(-c3ccccc3)n2n1 [BAY-1125976]
- Population Apoptotic (%) (U2OS [1]; [3]): 52%
- Population Healthy Nuclei (%) (U2OS [1]; [3]): 79%
- Population Hoechst High Intensity Objects (%) (U2OS [1]; [3]): 6%
- Population Mitochondria Different-Phenotype (%) (U2OS [1]; [3]): 19%
- Population Mitotic Cells (%) (U2OS [1]; [3]): 47%
- Population Normal (%) (U2OS [1]; [3]): 93%
- Population Tubulin-Different-Phenotype (%) (U2OS [1]; [3]): 46%
- Total Cell Count (U2OS [1]; [3]): 239
- Population Apoptotic (%) (U2OS [1]; [4]): 42%
- Population Healthy Nuclei (%) (U2OS [1]; [4]): 80%
- Population Hoechst High Intensity Objects (%) (U2OS [1]; [4]): 12%
- Population Mitotic Cells (%) (U2OS [1]; [4]): 57%
- Population Normal (%) (U2OS [1]; [4]): 87%
- Population Tubulin-Different-Phenotype (%) (U2OS [1]; [4]): 35%
- Total Cell Count (U2OS [1]; [4]): 109
- Population Apoptotic (%) (U2OS [1]; [5]): 66%
- Population Healthy Nuclei (%) (U2OS [1]; [5]): 92%
- Population Mitochondria Different-Phenotype (%) (U2OS [1]; [5]): 24%
- Population Mitotic Cells (%) (U2OS [1]; [5]): 33%
- Population Tubulin-Different-Phenotype (%) (U2OS [1]; [5]): 27%
- Total Cell Count (U2OS [1]; [5]): 210
- Population Apoptotic (%) (U2OS [1]; [6]): 20%
- Population Healthy Nuclei (%) (U2OS [1]; [6]): 88%
- Population Hoechst High Intensity Objects (%) (U2OS [1]; [6]): 4%
- Population Mitochondria Different-Phenotype (%) (U2OS [1]; [6]): 23%
- Population Mitotic Cells (%) (U2OS [1]; [6]): 80%
- Population Normal (%) (U2OS [1]; [6]): 95%
- Population Tubulin-Different-Phenotype (%) (U2OS [1]; [6]): 18%
- Total Cell Count (U2OS [1]; [6]): 165
- Population Apoptotic (%) (U2OS [1]; [7]): 42%
- Population Healthy Nuclei (%) (U2OS [1]; [7]): 76%
- Population Hoechst High Intensity Objects (%) (U2OS [1]; [7]): 5%
- Population Mitochondria Different-Phenotype (%) (U2OS [1]; [7]): 18%
- Population Mitotic Cells (%) (U2OS [1]; [7]): 57%
- Population Normal (%) (U2OS [1]; [7]): 94%
- Population Tubulin-Different-Phenotype (%) (U2OS [1]; [7]): 23%
- Total Cell Count (U2OS [1]; [7]): 273
- Population Apoptotic (%) (U2OS [1]; [8]): 44%
- Population Healthy Nuclei (%) (U2OS [1]; [8]): 77%
- Population Hoechst High Intensity Objects (%) (U2OS [1]; [8]): 8%
- Population Mitochondria Different-Phenotype (%) (U2OS [1]; [8]): 20%
- Population Mitotic Cells (%) (U2OS [1]; [8]): 55%
- Population Normal (%) (U2OS [1]; [8]): 91%
- Population Tubulin-Different-Phenotype (%) (U2OS [1]; [8]): 13%
- Total Cell Count (U2OS [1]; [8]): 124
- Population Apoptotic (%) (U2OS [1]; [9]): 33%
- Population Hoechst High Intensity Objects (%) (U2OS [1]; [9]): 1%
- Population Mitochondria Different-Phenotype (%) (U2OS [1]; [9]): 31%
- Population Mitotic Cells (%) (U2OS [1]; [9]): 66%
- Population Normal (%) (U2OS [1]; [9]): 98%
- Population Tubulin-Different-Phenotype (%) (U2OS [1]; [9]): 30%
- Total Cell Count (U2OS [1]; [9]): 258
- Population Apoptotic (%) (U2OS [1]; [10]): 7%
- Population Healthy Nuclei (%) (U2OS [1]; [10]): 87%
- Population Hoechst High Intensity Objects (%) (U2OS [1]; [10]): 5%
- Population Mitochondria Different-Phenotype (%) (U2OS [1]; [10]): 28%
- Population Mitotic Cells (%) (U2OS [1]; [10]): 92%
- Population Normal (%) (U2OS [1]; [10]): 94%
- Population Tubulin-Different-Phenotype (%) (U2OS [1]; [10]): 25%
- Total Cell Count (U2OS [1]; [10]): 213
- Growth Rate (HEK-293T; [11]): 0
- Growth Rate (HEK-293T; [12]): 0
- Growth Rate (HEK-293T; [13]): 0
- Growth Rate (HEK-293T; [14]): 0
- Growth Rate (U2OS [2]; [15]): 0
- Growth Rate (U2OS [2]; [13]): 1
- Growth Rate (U2OS [2]; [14]): 1

SMILES: CC[C@@H]1C(=O)N(C)c2cnc(Nc3ccc(C(=O)NC4CCN(C)CC4)cc3OC)nc2N1C1CCCC1 [BI-2536]
- Population Apoptotic (%) (U2OS [1]; [3]): 100%
- Population Fragmented Nuclei (%) (U2OS [1]; [3]): 16%
- Population Healthy Nuclei (%) (U2OS [1]; [3]): 80%
- Population Hoechst High Intensity Objects (%) (U2OS [1]; [3]): 1%
- Population Membrane Permeable-Phenotype (%) (U2OS [1]; [3]): 40%
- Population Mitochondria Different-Phenotype (%) (U2OS [1]; [3]): 16%
- Population Mitotic Cells (%) (U2OS [1]; [3]): 0%
- Population Normal (%) (U2OS [1]; [3]): 98%
- Population Pyknosed Nuclei (%) (U2OS [1]; [3]): 3%
- Population Tubulin-Different-Phenotype (%) (U2OS [1]; [3]): 35%
- Total Cell Count (U2OS [1]; [3]): 142
- Population Apoptotic (%) (U2OS [1]; [4]): 70%
- Population Fragmented Nuclei (%) (U2OS [1]; [4]): 10%
- Population Healthy Nuclei (%) (U2OS [1]; [4]): 79%
- Population Hoechst High Intensity Objects (%) (U2OS [1]; [4]): 8%
- Population Membrane Permeable-Phenotype (%) (U2OS [1]; [4]): 33%
- Population Mitochondria Different-Phenotype (%) (U2OS [1]; [4]): 24%
- Population Mitotic Cells (%) (U2OS [1]; [4]): 30%
- Population Normal (%) (U2OS [1]; [4]): 91%
- Population Pyknosed Nuclei (%) (U2OS [1]; [4]): 10%
- Population Tubulin-Different-Phenotype (%) (U2OS [1]; [4]): 34%
- Total Cell Count (U2OS [1]; [4]): 107
- Population Apoptotic (%) (U2OS [1]; [5]): 76%
- Population Fragmented Nuclei (%) (U2OS [1]; [5]): 15%
- Population Healthy Nuclei (%) (U2OS [1]; [5]): 76%
- Population Hoechst High Intensity Objects (%) (U2OS [1]; [5]): 2%
- Population Membrane Permeable-Phenotype (%) (U2OS [1]; [5]): 41%
- Population Mitochondria Different-Phenotype (%) (U2OS [1]; [5]): 72%
- Population Mitotic Cells (%) (U2OS [1]; [5]): 23%
- Population Normal (%) (U2OS [1]; [5]): 97%
- Population Pyknosed Nuclei (%) (U2OS [1]; [5]): 8%
- Population Tubulin-Different-Phenotype (%) (U2OS [1]; [5]): 99%
- Total Cell Count (U2OS [1]; [5]): 160
- Population Apoptotic (%) (U2OS [1]; [6]): 81%
- Population Fragmented Nuclei (%) (U2OS [1]; [6]): 23%
- Population Healthy Nuclei (%) (U2OS [1]; [6]): 67%
- Population Hoechst High Intensity Objects (%) (U2OS [1]; [6]): 8%
- Population Membrane Permeable-Phenotype (%) (U2OS [1]; [6]): 51%
- Population Mitochondria Different-Phenotype (%) (U2OS [1]; [6]): 94%
- Population Mitotic Cells (%) (U2OS [1]; [6]): 18%
- Population Normal (%) (U2OS [1]; [6]): 91%
- Population Pyknosed Nuclei (%) (U2OS [1]; [6]): 9%
- Population Tubulin-Different-Phenotype (%) (U2OS [1]; [6]): 100%
- Total Cell Count (U2OS [1]; [6]): 123
- Population Apoptotic (%) (U2OS [1]; [7]): 46%
- Population Fragmented Nuclei (%) (U2OS [1]; [7]): 17%
- Population Healthy Nuclei (%) (U2OS [1]; [7]): 73%
- Population Hoechst High Intensity Objects (%) (U2OS [1]; [7]): 2%
- Population Membrane Permeable-Phenotype (%) (U2OS [1]; [7]): 20%
- Population Mitochondria Different-Phenotype (%) (U2OS [1]; [7]): 29%
- Population Mitotic Cells (%) (U2OS [1]; [7]): 53%
- Population Normal (%) (U2OS [1]; [7]): 97%
- Population Pyknosed Nuclei (%) (U2OS [1]; [7]): 9%
- Population Tubulin-Different-Phenotype (%) (U2OS [1]; [7]): 17%
- Total Cell Count (U2OS [1]; [7]): 145
- Population Apoptotic (%) (U2OS [1]; [8]): 55%
- Population Fragmented Nuclei (%) (U2OS [1]; [8]): 21%
- Population Healthy Nuclei (%) (U2OS [1]; [8]): 69%
- Population Hoechst High Intensity Objects (%) (U2OS [1]; [8]): 12%
- Population Membrane Permeable-Phenotype (%) (U2OS [1]; [8]): 15%
- Population Mitochondria Different-Phenotype (%) (U2OS [1]; [8]): 35%
- Population Mitotic Cells (%) (U2OS [1]; [8]): 44%
- Population Normal (%) (U2OS [1]; [8]): 87%
- Population Pyknosed Nuclei (%) (U2OS [1]; [8]): 8%
- Population Tubulin-Different-Phenotype (%) (U2OS [1]; [8]): 10%
- Total Cell Count (U2OS [1]; [8]): 115
- Population Apoptotic (%) (U2OS [1]; [9]): 93%
- Population Fragmented Nuclei (%) (U2OS [1]; [9]): 18%
- Population Healthy Nuclei (%) (U2OS [1]; [9]): 72%
- Population Hoechst High Intensity Objects (%) (U2OS [1]; [9]): 5%
- Population Membrane Permeable-Phenotype (%) (U2OS [1]; [9]): 61%
- Population Mitochondria Different-Phenotype (%) (U2OS [1]; [9]): 99%
- Population Mitotic Cells (%) (U2OS [1]; [9]): 6%
- Population Normal (%) (U2OS [1]; [9]): 94%
- Population Pyknosed Nuclei (%) (U2OS [1]; [9]): 9%
- Population Tubulin-Different-Phenotype (%) (U2OS [1]; [9]): 99%
- Total Cell Count (U2OS [1]; [9]): 180
- Population Apoptotic (%) (U2OS [1]; [10]): 88%
- Population Fragmented Nuclei (%) (U2OS [1]; [10]): 22%
- Population Healthy Nuclei (%) (U2OS [1]; [10]): 70%
- Population Hoechst High Intensity Objects (%) (U2OS [1]; [10]): 10%
- Population Membrane Permeable-Phenotype (%) (U2OS [1]; [10]): 84%
- Population Mitochondria Different-Phenotype (%) (U2OS [1]; [10]): 100%
- Population Mitotic Cells (%) (U2OS [1]; [10]): 11%
- Population Normal (%) (U2OS [1]; [10]): 89%
- Population Pyknosed Nuclei (%) (U2OS [1]; [10]): 7%
- Population Tubulin-Different-Phenotype (%) (U2OS [1]; [10]): 100%
- Total Cell Count (U2OS [1]; [10]): 135
- Growth Rate (HEK-293T; [15]): 1
- Growth Rate (HEK-293T; [11]): 0
- Growth Rate (HEK-293T; [12]): 0
- Growth Rate (HEK-293T; [13]): 0
- Growth Rate (HEK-293T; [14]): 0
- Growth Rate (U2OS [2]; [15]): 0
- Growth Rate (U2OS [2]; [11]): 0
- Growth Rate (U2OS [2]; [12]): 0
- Growth Rate (U2OS [2]; [13]): 0
- Growth Rate (U2OS [2]; 18 h, replicate number 2, timepoint 18 hours): 1
- Growth Rate (U2OS [2]; [14]): 0
- Growth Rate (U2OS [2]; 24 h, replicate number 2, timepoint 24 hours): 1
